# Measured values published in ChEMBL document CHEMBL4680229, “Design, synthesis and bioactivity study of N-salicyloyl tryptamine derivatives as multifunctional agents for the treatment of neuroinflammation” (Eur J Med Chem, 2020).
# Activity calls are given as the source filed them. No cut-off for these calls is given here.
# Columns and labels:
# C6 [1] = test: Cytotoxicity against rat C6 cells assessed as reduction in cell viability after 24 hrs by MTT assay; type: cell-based; settings: C6, 24 h
# Procedure, shortened: (§1)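 C6 or BV2 cells seeded at 1–5×10^5 per well; after 12 h exposed to 0, 6.25, 12.5, 25, 50 or 100 μM (final, DMSO <0.4%) for 24 h. MTT added for 4 h, dissolved in DMSO, read at 570 nm. IC50 as mean of three independent experiments run in triplicate.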
# [2] = target: Prostaglandin G/H synthase 2 (Homo sapiens) (UniProt P35354); test: Inhibition of human COX2 assessed as reduction in PGF2alpha formation using arachidonic acid as substrate incubated for 10 mins by ELISA
# BV-2 [3] = test: Cytotoxicity against mouse BV-2 cells assessed as reduction in cell viability after 24 hrs by MTT assay; type: cell-based; settings: BV-2, 24 h; procedure, shortened: as §1
# [4] = Inhibition of LPS-induced NO production in mouse BV-2 cells incubated for 24 hrs by Griess reagent based assay; type: functional, cell-based; settings: BV-2, 24 h
# Procedure, shortened: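 BV2 cells at 5×10^5 cells/mL, LPS 1 μg/mL plus compound at 2.5–40 μM final for 24 h. Supernatant nitrite measured with Griess reagent for 15 min at room temperature in the dark, 540 nm, against a NaNO2 standard curve; IC50 from three repeats.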
# C6 [5] = test: Inhibition of LPS-induced NO production in rat C6 cells incubated for 24 hrs by Griess reagent based assay; type: functional, cell-based; settings: C6, 24 h
# Procedure, shortened: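 C6 cells at 5×10^5 cells/mL, LPS 10 μg/mL plus compound at 2.5–40 μM final for 24 h. Nitrite measured with Griess reagent at 540 nm against a NaNO2 standard; IC50 from three repeats.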
# [6] = target: Prostaglandin G/H synthase 1 (Homo sapiens) (UniProt P23219); test: Inhibition of human COX1 assessed as reduction in PGF2alpha formation using arachidonic acid as substrate incubated for 10 mins by ELISA
# Homo sapiens = organism: Homo sapiens; test: Selectivity index, ratio of IC50 for inhibition of human COX1 to IC50 for inhibition of human COX2
# BV-2 [7] = test: Antiinflammatory activity against LPS-induced mouse BV-2 cells assessed as decrease in ROS production at 10 to 40 uM after 6 hrs by DCFH-DA fluorescence probe based flow cytometric analysis; type: functional, cell-based; settings: dose 10-40 µM
# Procedure, shortened: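 BV2 cells with LPS 1 μg/mL and compound at 10, 20 or 40 μM for 6 h, then DCFH-DA 20 μM final for 30 min at 37 °C. Washed in cold PBS and read by flow cytometry, excitation 485 nm and emission 530 nm.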
# BV-2 [8] = test: Inhibition of LPS-induced TNFalpha production in mouse BV-2 cells after 24 hrs by ELISA; type: functional, cell-based; settings: dose 10-40 µM
# Procedure, shortened: (§2)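 BV2 cells at 5×10^5 cells/mL stimulated with LPS 1 μg/mL; compound at 10, 20 or 40 μM final for 24 h, DMSO in blanks. Supernatant TNF-α and IL-10 measured by sandwich ELISA and PGE2 by competitive ELISA, OD at 450 nm; at least three independent experiments.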
# BV-2 [9] = test: Antiinflammatory activity against LPS-induced mouse BV-2 cells assessed as decrease in COX2 protein expression at 40 uM after 24 hrs by Western blot analysis; type: functional, cell-based
# Procedure, shortened: (§3)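 BV2 cells in DMEM with 10% FBS; LPS 1 μg/mL plus compound at 10, 20 or 40 μM final for 24 h. Lysates in RIPA with 1 mM PMSF; 30 μg protein on 8% SDS-PAGE and blotted for iNOS and COX-2, GAPDH as reference; ECL detection and densitometry; at least three independent experiments.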
# [10] = Antioxidant activity assessed as DPPH radical scavenging activity incubated for 30 mins; type: functional
# Procedure, shortened: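 Compound in ethanol at 2.5–40 μM final, mixed 1:1 with 700 μmol/L ethanolic DPPH; 30 min in the dark at room temperature, absorbance at 515 nm. Serotonin used as standard; EC50 from three independent experiments.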
# BV-2 [11] = test: Antiinflammatory activity against LPS-induced mouse BV-2 cells assessed as decrease in iba-1 protein expression at 20 uM after 24 hrs by DAPI staining based confocal laser microscopic method; type: functional, cell-based
# Procedure, shortened: (§4)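 Cells on glass slides with compound at 20 μM final for 24 h: C6 with LPS 10 μg/mL stained for GFAP, BV2 with LPS 1 μg/mL stained for Iba-1. Fixed in 4% paraformaldehyde, blocked in 1% BSA/0.3% Triton X-100, primary antibody 1:100 overnight at 4 °C, secondary 1:200, DAPI mount, confocal imaging. Intensity given as % of LPS group, n = 3.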
# BV-2 [12] = test: Antiinflammatory activity against LPS-induced mouse BV-2 cells assessed as decrease in INOS protein expression at 40 uM after 24 hrs by Western blot analysis relative to control; type: functional; set-up: scale not given: the % may be the effect or the level left; procedure, shortened: as §3
# C6 [13] = test: Inhibition of LPS-induced TNFalpha production in rat C6 cells after 24 hrs by ELISA; type: functional, cell-based; settings: dose 10-40 µM
# Procedure, shortened: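 C6 cells at 5×10^5 cells/mL stimulated with LPS 10 μg/mL; compound at 10, 20 or 40 μM final for 24 h. Supernatant TNF-α measured by sandwich ELISA at 450 nm; at least three independent experiments.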
# BV-2 [14] = test: Antiinflammatory activity against LPS-induced mouse BV-2 cells assessed as increase in IL-10 production at 40 uM after 24 hrs by ELISA; type: functional, cell-based; procedure, shortened: as §2
# C6 [15] = test: Antiinflammatory activity against LPS-induced rat C6 cells assessed as decrease in GFAP protein expression at 20 uM after 24 hrs by DAPI staining based confocal laser microscopic method; type: functional, cell-based; procedure, shortened: as §4
# [16] = Induction of apoptosis in LPS-induced hippocampal neuroinflammatory Kunming mouse model at 50 mg/kg, ip administered bid for 6 days by Nissl staining based microscopic method; type: organism-based; settings: in vivo, 144 h, time 6 day
# Procedure, shortened: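 Male Kunming mice (8 weeks, 20–25 g, n = 10/group) were anaesthetised with i.p. chloral hydrate, then given LPS (3 μL of 10 mg/mL) into the lateral ventricle at 0.5 μL/min; sham mice received 3 μL saline. Compound was then given i.p. at 50 mg/kg in saline with 1% methyl cellulose for six consecutive days. Behaviour and deaths were recorded, and hippocampal slices were Nissl-stained.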
# Mus musculus = test: Antiinflammatory activity against LPS-induced hippocampal neuroinflammatory Kunming mouse model assessed as reduction in GFAP level in hippocampus at 50 mg/kg, ip administered bid for 6 days by DAPI staining based microscopic method; type: functional, organism-based; settings: time 6.0 day
# Chain of Prostaglandin G/H synthase 2 (Homo sapiens) (P35354 whole entry, looked up): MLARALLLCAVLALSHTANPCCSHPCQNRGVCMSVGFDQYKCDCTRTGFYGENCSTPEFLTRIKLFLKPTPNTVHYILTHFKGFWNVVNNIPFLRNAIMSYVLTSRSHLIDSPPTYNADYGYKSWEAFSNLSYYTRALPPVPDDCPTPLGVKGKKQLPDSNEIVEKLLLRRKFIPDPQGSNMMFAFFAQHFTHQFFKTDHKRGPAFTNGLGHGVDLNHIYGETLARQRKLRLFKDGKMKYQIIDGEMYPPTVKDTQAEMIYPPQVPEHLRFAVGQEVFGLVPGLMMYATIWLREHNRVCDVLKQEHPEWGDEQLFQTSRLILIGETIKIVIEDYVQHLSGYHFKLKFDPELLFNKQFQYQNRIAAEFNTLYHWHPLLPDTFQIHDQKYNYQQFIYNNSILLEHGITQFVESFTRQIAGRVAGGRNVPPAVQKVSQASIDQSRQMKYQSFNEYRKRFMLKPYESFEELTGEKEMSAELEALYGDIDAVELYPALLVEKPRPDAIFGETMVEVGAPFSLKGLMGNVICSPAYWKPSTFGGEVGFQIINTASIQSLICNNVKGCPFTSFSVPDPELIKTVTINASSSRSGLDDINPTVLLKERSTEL
SMILES,IC50 (C6 [1]),IC50 [2],IC50 (BV-2 [3]),IC50 [4],IC50 (C6 [5]),IC50 [6],other results
Cc1c(Cl)cccc1Nc1ccccc1C(=O)NCCc1c[nH]c2ccccc12,71.1 µM,14.5 µM,54.6 µM,,,,
Cc1cccc(Nc2ccccc2C(=O)NCCc2c[nH]c3ccccc23)c1C,95.2 µM,2.31 µM,55.1 µM,,,,
Cc1ccc2[nH]cc(CCNC(=O)c3ccccc3Nc3cccc(Cl)c3C)c2c1,66.1 µM,9.72 µM,73.7 µM,,,,
CN(C)c1ccccc1C(=O)NCCc1c[nH]c2ccc(O)cc12,> 100 µM,0.57 µM,> 100 µM,> 40 µM,> 40 µM,,
O=C(NCCc1c[nH]c2ccc(O)cc12)c1ccccc1O,> 100 µM,0.8 µM,> 100 µM,> 40 µM,> 40 µM,1.74 µM,Ratio IC50 (Homo sapiens): 2.18
O=C(NCCc1c[nH]c2ccccc12)c1ccccc1O,> 100 µM,> 40 µM,> 100 µM,26.4 µM,> 40 µM,,
O=C(NCCc1c[nH]c2ccccc12)c1cc(Cl)ccc1O,> 100 µM,10.4 µM,> 100 µM,> 40 µM,> 40 µM,> 40 µM,
CNc1ccccc1C(=O)NCCc1c[nH]c2ccccc12,> 100 µM,> 40 µM,> 100 µM,> 40 µM,> 40 µM,> 40 µM,
CN(c1ccccc1)c1ccccc1C(=O)NCCc1c[nH]c2ccccc12,28.5 µM,> 40 µM,7.98 µM,,,,
O=C(NCCc1c[nH]c2ccc(Cl)cc12)c1ccccc1Nc1ccccc1,79.3 µM,0.58 µM,62.4 µM,,,1.34 µM,Ratio IC50 (Homo sapiens): 2.31
Cc1ccc2[nH]cc(CCNC(=O)c3ccccc3Nc3ccccc3)c2c1,87.9 µM,1.47 µM,64.6 µM,,,27 µM,Ratio IC50 (Homo sapiens): 18.4
COc1ccc2[nH]cc(CCNC(=O)c3ccccc3Nc3cccc(Cl)c3C)c2c1,62.4 µM,> 40 µM,> 100 µM,,,,
O=C(NCCc1c[nH]c2ccccc12)c1ccc(F)cc1O,> 100 µM,> 40 µM,> 100 µM,> 40 µM,> 40 µM,> 40 µM,
COc1ccc2[nH]cc(CCNC(=O)c3ccccc3Nc3ccccc3)c2c1,89.3 µM,2.76 µM,> 100 µM,19.9 µM,7.61 µM,38.6 µM,Ratio IC50 (Homo sapiens): 14
O=C(NCCc1c[nH]c2ccccc12)c1ccccc1Nc1ccccc1,115 µM,2.62 µM,> 100 µM,25.9 µM,15.3 µM,0.47 µM,Activity (BV-2 [7]): Active; inhibition (BV-2 [8]): Dose-dependent effect; Activity (BV-2 [9]): Active; EC50 [10]: > 100 µM; Activity (BV-2 [11]): Active; Activity (BV-2 [12]): 66%; inhibition (C6 [13]): Dose-dependent effect; Activity (BV-2 [14]): inactive; Activity (C6 [15]): Active; Ratio IC50 (Homo sapiens): 0.18
O=C(NCCc1c[nH]c2ccccc12)c1cc2ccccc2cc1O,> 100 µM,2.18 µM,> 100 µM,59 µM,13.2 µM,39.2 µM,Ratio IC50 (Homo sapiens): 18
NCCc1c[nH]c2ccc(O)cc12 [SEROTONIN],,,,,,,EC50 [10]: 0.63 µM
CN(C)c1ccccc1C(=O)NCCc1c[nH]c2ccccc12,> 100 µM,> 40 µM,> 100 µM,22.9 µM,> 40 µM,,
O=C(O)c1ccccc1O [SALICYLIC ACID],,> 40 µM,,,,> 40 µM,Activity [16]: Toxic; Activity (Mus musculus): Active
Cc1cccc(Nc2ccccc2C(=O)NCCc2c[nH]c3ccc(O)cc23)c1C,80.5 µM,1.4 µM,56.4 µM,,,,
O=C(NCCc1c[nH]c2ccccc12)c1ccc(O)cc1O,> 100 µM,25 µM,> 100 µM,> 40 µM,> 40 µM,> 40 µM,
Cc1ccc2[nH]cc(CCNC(=O)c3ccccc3O)c2c1,> 100 µM,> 40 µM,> 100 µM,> 40 µM,> 40 µM,> 40 µM,
Cc1ccc(O)c(C(=O)NCCc2c[nH]c3ccccc23)c1,> 100 µM,> 40 µM,> 100 µM,> 40 µM,> 40 µM,> 40 µM,
